Test results taken from ChEMBL document CHEMBL1177660, “Discovery of novel purine derivatives with potent and selective inhibitory activity against c-Src tyrosine kinase” (Bioorg Med Chem, 2010).
pIC50: −log10 of the molar value.

Experiments:
[1] = target: T1, Proto-oncogene tyrosine-protein kinase Src (Homo sapiens, UniProt P12931); experiment: Inhibition cSRC
[2] = target: T1, Proto-oncogene tyrosine-protein kinase Src; experiment: Inhibition cSRC at 10 uM
How it was run: (§1)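 Purified kinases assayed by ELISA on wells coated with 20 µg/mL poly(Glu,Tyr)4:1. Detected with PY99 anti-phosphotyrosine, HRP anti-mouse IgG and o-phenylenediamine; A492.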

[3] = target: T2, Tyrosine-protein kinase ABL1 (Homo sapiens, UniProt P00519); experiment: Inhibition cABl; how it was run: as §1
[4] = target: Vascular endothelial growth factor receptor 1 (Homo sapiens) (UniProt P17948); experiment: Inhibition VEGFR1 at 10 uM; how it was run: as §1
[5] = target: Vascular endothelial growth factor receptor 2 (Homo sapiens) (UniProt P35968); experiment: Inhibition KDR at 10 uM; how it was run: as §1
[6] = target: Receptor tyrosine-protein kinase erbB-2 (Homo sapiens) (UniProt P04626); experiment: Inhibition ErbB2 at 10 uM; how it was run: as §1
[7] = target: T1, Proto-oncogene tyrosine-protein kinase Src; experiment: Inhibition of human SRC-mediated migration of human MDA-MB-231 cells by wound-healing assay
[8] = target: T2, Tyrosine-protein kinase ABL1; experiment: Inhibition cABl at 10 uM; how it was run: as §1
[9] = target: Focal adhesion kinase 1 (Homo sapiens) (UniProt Q05397); experiment: Inhibition of FAK phosphorylation in human MDA-MB-231 cells by Western blotting; assay type: cell-based
How it was run: (§2)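 MDA-MB-231 cells, 4.5×10^5 per well, plated overnight. Then exposed for 24 h to 1, 3 or 10 µM compound or DMSO alone. Western blot probed p-Src (Tyr416), total Src, p-FAK (Tyr861), FAK and GAPDH. Three independent blots.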

[10] = target: T1, Proto-oncogene tyrosine-protein kinase Src; experiment: Inhibition of human SRC-mediated invasion of human MDA-MB-231 cells; assay type: cell-based
How it was run: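 Matrigel-coated (1 mg/mL) Transwell filters, 8 lm pores, with 10% FBS in the lower chamber. MDA-MB-231 cells and compound or DMSO were added together to the upper chamber and invaded 18 h at 37 °C. Non-invaded cells were removed. Invaded cells were stained with crystal violet, extracted with 10% acetic acid and read at 595 nm. Mean of three experiments, SD.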

MDA-MB-231 = experiment: Antiproliferative activity against human MDA-MB-231 cells assessed as viability after 24 hrs by MTT assay; assay type: functional
How it was run: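 MDA-MB-231 cells (ATCC; L15 medium, 10% FBS, 37 °C, 5% CO2) exposed to test concentrations for 24 h; viability scored by MTT.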

[11] = target: Ephrin type-A receptor 2 (Homo sapiens) (UniProt P29317); experiment: Inhibition EphA2 at 10 uM; how it was run: as §1
[12] = target: T3, Mast/stem cell growth factor receptor Kit (Homo sapiens, UniProt P10721); experiment: Inhibition kit at 10 uM; how it was run: as §1
[13] = target: T3, Mast/stem cell growth factor receptor Kit; experiment: Inhibition kit; how it was run: as §1
[14] = target: Fibroblast growth factor receptor 2 (Homo sapiens) (UniProt P21802); conditions: 10 uM
[15] = target: Fibroblast growth factor receptor 1 (Homo sapiens) (UniProt P11362); experiment: Inhibition FGFR1 at 10 uM; how it was run: as §1
[16] = target: Platelet-derived growth factor receptor beta (Homo sapiens) (UniProt P09619); experiment: Inhibition PDGFRbeta at 10 uM; how it was run: as §1
[17] = target: T1, Proto-oncogene tyrosine-protein kinase Src; experiment: Inhibition of SRC phosphorylation in human MDA-MB-231 cells; assay type: cell-based; how it was run: as §2
[18] = target: Hepatocyte growth factor receptor (Homo sapiens) (UniProt P08581); conditions: 10 uM
[19] = target: T4, Ephrin type-B receptor 2 (Homo sapiens) (UniProt P29323); experiment: Inhibition EphB2 at 10 uM; how it was run: as §1
T4 sequence (whole entry): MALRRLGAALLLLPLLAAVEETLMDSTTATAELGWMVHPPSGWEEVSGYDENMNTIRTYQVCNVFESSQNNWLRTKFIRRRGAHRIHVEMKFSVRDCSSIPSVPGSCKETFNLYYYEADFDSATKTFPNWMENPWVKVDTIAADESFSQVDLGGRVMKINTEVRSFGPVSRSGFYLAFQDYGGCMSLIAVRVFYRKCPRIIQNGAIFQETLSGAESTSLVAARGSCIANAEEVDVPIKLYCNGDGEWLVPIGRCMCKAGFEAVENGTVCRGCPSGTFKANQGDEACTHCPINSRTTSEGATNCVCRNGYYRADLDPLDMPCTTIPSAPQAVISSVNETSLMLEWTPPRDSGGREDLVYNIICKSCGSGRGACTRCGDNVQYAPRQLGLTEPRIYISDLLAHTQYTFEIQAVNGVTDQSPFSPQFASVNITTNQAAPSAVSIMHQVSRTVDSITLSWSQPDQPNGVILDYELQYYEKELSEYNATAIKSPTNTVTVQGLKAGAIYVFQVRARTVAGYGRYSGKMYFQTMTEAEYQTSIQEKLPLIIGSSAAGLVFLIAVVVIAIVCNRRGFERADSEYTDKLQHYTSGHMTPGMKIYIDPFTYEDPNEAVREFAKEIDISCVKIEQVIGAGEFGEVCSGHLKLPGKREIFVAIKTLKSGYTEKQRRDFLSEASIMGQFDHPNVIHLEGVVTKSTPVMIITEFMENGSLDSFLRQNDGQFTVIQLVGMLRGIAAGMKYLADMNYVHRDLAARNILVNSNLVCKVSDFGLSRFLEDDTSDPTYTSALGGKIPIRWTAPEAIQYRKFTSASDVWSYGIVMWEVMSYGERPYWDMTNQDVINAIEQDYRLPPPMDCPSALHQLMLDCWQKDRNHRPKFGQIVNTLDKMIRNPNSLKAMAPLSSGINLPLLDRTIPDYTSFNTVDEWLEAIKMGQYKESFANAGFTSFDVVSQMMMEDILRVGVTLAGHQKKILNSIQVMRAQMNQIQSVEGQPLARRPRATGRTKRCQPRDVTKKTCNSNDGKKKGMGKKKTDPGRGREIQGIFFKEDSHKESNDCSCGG

T1 sequence (P12931 2-536 limits assumed): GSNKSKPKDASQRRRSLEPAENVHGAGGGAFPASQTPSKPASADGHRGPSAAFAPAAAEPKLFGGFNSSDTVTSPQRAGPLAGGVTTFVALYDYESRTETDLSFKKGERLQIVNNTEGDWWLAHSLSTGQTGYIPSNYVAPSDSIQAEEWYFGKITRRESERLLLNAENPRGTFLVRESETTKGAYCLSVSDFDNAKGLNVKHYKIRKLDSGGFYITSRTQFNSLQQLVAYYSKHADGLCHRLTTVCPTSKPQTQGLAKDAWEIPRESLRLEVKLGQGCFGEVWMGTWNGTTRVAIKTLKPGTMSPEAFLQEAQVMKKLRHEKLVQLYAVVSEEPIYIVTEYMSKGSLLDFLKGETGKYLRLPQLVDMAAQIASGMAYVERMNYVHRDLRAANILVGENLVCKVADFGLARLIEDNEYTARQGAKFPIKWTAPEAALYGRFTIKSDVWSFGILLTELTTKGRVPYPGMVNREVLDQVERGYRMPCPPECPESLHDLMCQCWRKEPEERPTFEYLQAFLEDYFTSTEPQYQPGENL
T3 sequence (P10721 whole entry): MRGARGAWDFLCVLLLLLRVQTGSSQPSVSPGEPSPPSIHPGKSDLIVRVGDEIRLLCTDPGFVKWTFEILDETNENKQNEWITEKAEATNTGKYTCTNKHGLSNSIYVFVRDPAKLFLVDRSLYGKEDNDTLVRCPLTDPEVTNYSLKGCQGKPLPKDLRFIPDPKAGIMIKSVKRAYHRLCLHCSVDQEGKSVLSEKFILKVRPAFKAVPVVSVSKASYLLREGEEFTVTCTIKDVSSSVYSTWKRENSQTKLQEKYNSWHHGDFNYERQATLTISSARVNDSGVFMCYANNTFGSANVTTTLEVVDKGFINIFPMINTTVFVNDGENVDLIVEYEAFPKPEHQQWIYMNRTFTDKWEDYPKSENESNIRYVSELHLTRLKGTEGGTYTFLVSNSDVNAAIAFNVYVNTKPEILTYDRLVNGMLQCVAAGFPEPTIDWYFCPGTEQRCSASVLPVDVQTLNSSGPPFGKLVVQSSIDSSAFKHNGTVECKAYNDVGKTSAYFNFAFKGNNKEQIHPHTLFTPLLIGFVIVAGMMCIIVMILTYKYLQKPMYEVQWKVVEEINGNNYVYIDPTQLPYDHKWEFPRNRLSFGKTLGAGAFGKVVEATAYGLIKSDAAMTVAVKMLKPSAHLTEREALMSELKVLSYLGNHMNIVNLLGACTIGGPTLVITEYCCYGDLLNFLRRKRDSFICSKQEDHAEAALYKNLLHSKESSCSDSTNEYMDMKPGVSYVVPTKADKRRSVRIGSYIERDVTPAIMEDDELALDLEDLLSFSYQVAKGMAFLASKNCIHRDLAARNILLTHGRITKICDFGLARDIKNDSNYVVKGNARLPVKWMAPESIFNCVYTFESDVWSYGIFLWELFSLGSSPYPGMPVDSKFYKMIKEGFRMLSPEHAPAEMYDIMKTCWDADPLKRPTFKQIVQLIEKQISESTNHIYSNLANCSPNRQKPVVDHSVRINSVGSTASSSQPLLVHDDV
T2 sequence (P00519 whole entry): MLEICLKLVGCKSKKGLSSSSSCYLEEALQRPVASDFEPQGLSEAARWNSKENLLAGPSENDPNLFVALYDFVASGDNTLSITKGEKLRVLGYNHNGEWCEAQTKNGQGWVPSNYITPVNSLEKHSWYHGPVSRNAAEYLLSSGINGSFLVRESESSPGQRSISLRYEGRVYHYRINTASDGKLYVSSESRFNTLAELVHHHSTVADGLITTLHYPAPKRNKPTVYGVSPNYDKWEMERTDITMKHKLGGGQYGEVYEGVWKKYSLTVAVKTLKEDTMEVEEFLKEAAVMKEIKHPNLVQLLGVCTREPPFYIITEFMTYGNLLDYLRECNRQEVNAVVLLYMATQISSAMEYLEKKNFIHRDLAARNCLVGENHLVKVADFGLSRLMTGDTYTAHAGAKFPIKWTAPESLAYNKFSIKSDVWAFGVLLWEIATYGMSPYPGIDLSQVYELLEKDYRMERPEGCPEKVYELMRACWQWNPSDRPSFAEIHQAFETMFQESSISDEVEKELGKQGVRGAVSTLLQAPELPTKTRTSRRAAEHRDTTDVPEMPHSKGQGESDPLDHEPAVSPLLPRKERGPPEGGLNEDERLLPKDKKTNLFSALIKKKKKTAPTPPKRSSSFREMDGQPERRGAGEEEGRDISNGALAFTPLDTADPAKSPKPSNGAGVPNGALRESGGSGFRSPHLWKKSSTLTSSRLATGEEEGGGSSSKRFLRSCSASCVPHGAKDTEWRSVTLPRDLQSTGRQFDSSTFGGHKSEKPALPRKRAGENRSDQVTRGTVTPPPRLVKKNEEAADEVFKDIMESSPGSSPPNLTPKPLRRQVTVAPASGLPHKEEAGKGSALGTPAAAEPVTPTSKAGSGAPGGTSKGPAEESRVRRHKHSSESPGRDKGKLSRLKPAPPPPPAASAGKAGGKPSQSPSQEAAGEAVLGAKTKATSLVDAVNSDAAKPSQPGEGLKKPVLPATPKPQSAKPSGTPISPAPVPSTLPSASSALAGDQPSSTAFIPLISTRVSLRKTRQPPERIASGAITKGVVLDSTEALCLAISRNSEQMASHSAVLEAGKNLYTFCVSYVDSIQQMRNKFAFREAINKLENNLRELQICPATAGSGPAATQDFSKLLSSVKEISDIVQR
Chain of Vascular endothelial growth factor receptor 1 (Homo sapiens) (P17948 whole entry): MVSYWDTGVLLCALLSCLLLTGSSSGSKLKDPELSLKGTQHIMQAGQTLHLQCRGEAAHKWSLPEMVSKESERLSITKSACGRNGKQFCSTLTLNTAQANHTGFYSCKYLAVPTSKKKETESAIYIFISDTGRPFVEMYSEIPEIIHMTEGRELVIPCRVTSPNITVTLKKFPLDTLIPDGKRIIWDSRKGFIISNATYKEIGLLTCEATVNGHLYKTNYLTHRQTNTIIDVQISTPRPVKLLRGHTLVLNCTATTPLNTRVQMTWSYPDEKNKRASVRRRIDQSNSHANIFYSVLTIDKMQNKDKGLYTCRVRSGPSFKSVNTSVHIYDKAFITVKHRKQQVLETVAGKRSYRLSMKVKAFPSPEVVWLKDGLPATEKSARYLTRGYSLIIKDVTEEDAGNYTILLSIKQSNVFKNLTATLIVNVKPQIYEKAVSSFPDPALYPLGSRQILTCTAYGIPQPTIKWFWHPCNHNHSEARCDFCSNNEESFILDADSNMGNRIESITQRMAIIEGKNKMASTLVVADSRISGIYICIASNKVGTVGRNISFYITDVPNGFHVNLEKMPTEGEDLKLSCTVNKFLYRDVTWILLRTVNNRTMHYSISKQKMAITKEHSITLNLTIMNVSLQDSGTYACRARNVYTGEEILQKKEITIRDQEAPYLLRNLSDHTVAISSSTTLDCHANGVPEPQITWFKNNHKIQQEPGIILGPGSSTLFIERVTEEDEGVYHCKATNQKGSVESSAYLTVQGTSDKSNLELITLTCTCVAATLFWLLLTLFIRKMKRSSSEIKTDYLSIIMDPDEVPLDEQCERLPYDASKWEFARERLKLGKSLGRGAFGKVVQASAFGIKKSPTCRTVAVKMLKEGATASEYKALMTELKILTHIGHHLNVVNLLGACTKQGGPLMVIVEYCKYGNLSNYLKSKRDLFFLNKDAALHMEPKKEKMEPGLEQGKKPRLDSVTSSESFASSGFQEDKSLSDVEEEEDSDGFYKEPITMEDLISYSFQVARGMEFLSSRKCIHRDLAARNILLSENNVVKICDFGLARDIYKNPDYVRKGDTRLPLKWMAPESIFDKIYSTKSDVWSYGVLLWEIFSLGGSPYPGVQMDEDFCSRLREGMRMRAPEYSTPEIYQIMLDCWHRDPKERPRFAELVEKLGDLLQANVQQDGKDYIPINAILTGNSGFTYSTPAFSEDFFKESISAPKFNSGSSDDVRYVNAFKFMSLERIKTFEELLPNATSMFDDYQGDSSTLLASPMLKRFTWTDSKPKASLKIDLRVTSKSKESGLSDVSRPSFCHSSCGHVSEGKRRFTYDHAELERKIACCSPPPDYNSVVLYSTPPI
Chain of Platelet-derived growth factor receptor beta (Homo sapiens) (P09619 whole entry): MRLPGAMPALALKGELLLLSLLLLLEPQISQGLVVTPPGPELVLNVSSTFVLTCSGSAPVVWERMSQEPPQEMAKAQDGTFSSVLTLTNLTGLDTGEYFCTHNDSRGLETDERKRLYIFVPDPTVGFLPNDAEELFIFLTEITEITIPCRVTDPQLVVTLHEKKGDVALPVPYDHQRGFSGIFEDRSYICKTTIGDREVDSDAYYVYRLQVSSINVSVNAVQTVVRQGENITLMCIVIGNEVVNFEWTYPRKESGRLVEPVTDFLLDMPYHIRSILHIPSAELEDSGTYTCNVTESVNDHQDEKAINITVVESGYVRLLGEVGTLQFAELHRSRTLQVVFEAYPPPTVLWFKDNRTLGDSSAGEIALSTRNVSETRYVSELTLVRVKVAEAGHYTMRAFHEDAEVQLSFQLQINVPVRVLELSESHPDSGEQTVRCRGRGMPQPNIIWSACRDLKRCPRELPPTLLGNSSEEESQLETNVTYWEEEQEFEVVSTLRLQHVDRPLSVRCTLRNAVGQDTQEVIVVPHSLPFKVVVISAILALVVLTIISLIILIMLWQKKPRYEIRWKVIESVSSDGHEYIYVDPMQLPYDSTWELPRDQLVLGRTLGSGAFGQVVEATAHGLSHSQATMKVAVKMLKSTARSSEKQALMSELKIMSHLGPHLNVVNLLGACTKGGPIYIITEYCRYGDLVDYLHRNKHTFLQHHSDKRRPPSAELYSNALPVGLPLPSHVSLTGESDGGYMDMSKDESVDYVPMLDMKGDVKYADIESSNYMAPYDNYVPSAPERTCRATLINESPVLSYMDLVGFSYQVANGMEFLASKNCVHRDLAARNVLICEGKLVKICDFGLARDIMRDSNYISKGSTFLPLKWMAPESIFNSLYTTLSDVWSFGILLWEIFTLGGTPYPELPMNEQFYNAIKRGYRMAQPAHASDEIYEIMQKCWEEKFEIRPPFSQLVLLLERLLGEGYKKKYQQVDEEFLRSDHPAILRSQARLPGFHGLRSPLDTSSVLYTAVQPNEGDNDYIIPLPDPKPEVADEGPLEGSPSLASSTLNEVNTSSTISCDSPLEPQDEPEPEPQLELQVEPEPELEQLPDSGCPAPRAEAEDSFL

Row | pIC50 [1] | SMILES | further results
1 | 5.74 | NS(=O)(=O)c1ccc(Nc2nc(N3CCNCC3)nc3[nH]cnc23)cc1 | 
2 | 5.59 | Cc1cccc(Nc2nc(N3CCN(CCO)CC3)nc3nc[nH]c23)c1 | 
3 | 5.62 | Cc1cccc(Nc2nc(N3CCNCC3)nc3nc[nH]c23)c1 | 
4 | < 5.00 | c1ccc(Cn2cnc3c(Nc4ccccc4)nc(N4CCOCC4)nc32)cc1 | inhibition [2]: 20.2%
5 | 7.00 | NS(=O)(=O)c1cccc(Nc2nc(N3CCNCC3)nc3[nH]cnc23)c1 | 
6 | 6.59 | NS(=O)(=O)c1ccc(Nc2nc(N3CCN(CCO)CC3)nc3nc[nH]c23)cc1 | 
7 | 6.47 | O=[N+]([O-])c1cccc(Nc2nc(N3CCN(CCO)CC3)nc3[nH]cnc23)c1 | 
8 |  | Cc1cccc(Nc2nc(N3CCNCC3)nc3[nH]cnc23)c1 | inhibition [2]: 86.6%
9 | 6.03 | COc1cccc(Nc2nc(N3CCOCC3)nc3[nH]cnc23)c1 | 
10 | 5.80 | CC(=O)Nc1ccc(Nc2nc(N3CCN(CCO)CC3)nc3[nH]cnc23)cc1 | 
11 | 5.70 | NC(=O)c1ccc(Nc2nc(N3CCOCC3)nc3nc[nH]c23)cc1 | 
12 | 6.11 | O=[N+]([O-])c1ccc(Nc2nc(N3CCN(CCO)CC3)nc3nc[nH]c23)cc1 | 
13 | < 5.00 | COc1ccc(Nc2nc(N3CCOCC3)nc3c2ncn3Cc2ccccc2)cc1 | inhibition [2]: 16%
14 | 7.70 | NS(=O)(=O)c1ccc(Nc2nc(N3CCOCC3)nc3[nH]cnc23)cc1 | pIC50 [3]: 5.22; inhibition [4]: 0%; inhibition [5]: 47.2%; inhibition [6]: 43.1%; inhibition [7]: Dose-dependent effect; inhibition [8]: 73.4%; inhibition [9]: Dose-dependent effect; inhibition [10]: Dose-dependent effect; Activity (MDA-MB-231): > 95%; inhibition [11]: 48.7%; inhibition [12]: 83.1%; pIC50 [13]: 5.87; inhibition [14]: 4.1%; inhibition [15]: 48.7%; inhibition [16]: 17.2%; inhibition [17]: Dose-dependent effect; inhibition [18]: 43.2%; inhibition [19]: 11.5%
15 |  | COc1ccc(Nc2nc(N3CCNCC3)nc3[nH]cnc23)cc1 | inhibition [2]: 90.5%
16 | < 5.00 | COc1ccc(Nc2nc(N3CCNCC3)nc3c2ncn3Cc2ccccc2)cc1 | inhibition [2]: 22.5%
17 | < 5.00 | c1ccc(Cn2cnc3c(Nc4ccccc4)nc(N4CCNCC4)nc32)cc1 | inhibition [2]: 35.8%
18 | 5.66 | NC(=O)c1ccc(Nc2nc(N3CCNCC3)nc3nc[nH]c23)cc1 | 
19 | 6.19 | CC(=O)Nc1ccc(Nc2nc(N3CCOCC3)nc3[nH]cnc23)cc1 | 
20 | 5.93 | Clc1ccc(Nc2nc(N3CCNCC3)nc3[nH]cnc23)cc1 | 
21 | 6.35 | Brc1ccc(Nc2nc(N3CCOCC3)nc3[nH]cnc23)cc1 | 
22 | 6.12 | c1ccc(Nc2nc(N3CCOCC3)nc3[nH]cnc23)cc1 | 
23 | 5.50 | OCCN1CCN(c2nc(Nc3ccccc3)c3nc[nH]c3n2)CC1 | 

Row | pIC50 [1] | SMILES | further results
24 | 5.92 | COc1cccc(Nc2nc(N3CCN(CCO)CC3)nc3nc[nH]c23)c1 | 
25 | 5.88 | COc1ccc(Nc2nc(N3CCN(CCO)CC3)nc3nc[nH]c23)cc1 | 
26 | 6.89 | COc1ccc(Nc2nc(N3CCOCC3)nc3[nH]cnc23)cc1 | 
27 | 5.92 | COc1cccc(Nc2nc(N3CCNCC3)nc3nc[nH]c23)c1 | 
28 | < 5.00 | c1ccc(Cn2cnc3c(N4CCOCC4)nc(N4CCOCC4)nc32)cc1 | inhibition [2]: 16.4%
29 | 6.41 | O=[N+]([O-])c1ccc(Nc2nc(N3CCOCC3)nc3nc[nH]c23)cc1 | 
30 | 5.98 | CC(=O)Nc1ccc(Nc2nc(N3CCNCC3)nc3nc[nH]c23)cc1 | 
31 | 6.89 | O=[N+]([O-])c1cccc(Nc2nc(N3CCOCC3)nc3[nH]cnc23)c1 | 
32 | < 5.00 | Brc1ccc(Nc2nc(N3CCOCC3)nc3c2ncn3Cc2ccccc2)cc1 | inhibition [2]: 10.1%
33 | 6.47 | NS(=O)(=O)c1cccc(Nc2nc(N3CCN(CCO)CC3)nc3nc[nH]c23)c1 | 
34 | 5.61 | COc1ccc(Nc2nc(N3CCNCC3)nc3nc[nH]c23)cc1 | 
35 | < 5.00 | c1ccc(Cn2cnc3c(Nc4ccccc4)ncnc32)cc1 | inhibition [2]: 13.9%
36 | 6.08 | Cc1cccc(Nc2nc(N3CCOCC3)nc3nc[nH]c23)c1 | 
37 | 6.92 | NS(=O)(=O)c1cccc(Nc2nc(N3CCOCC3)nc3[nH]cnc23)c1 | 
38 | < 5.00 | c1ccc(Cn2cnc3c(N4CCOCC4)ncnc32)cc1 | inhibition [2]: 0%
39 | 6.47 | Clc1ccc(Nc2nc(N3CCOCC3)nc3nc[nH]c23)cc1 | 
40 | 6.16 | OCCN1CCN(c2nc(Nc3ccc(Cl)cc3)c3[nH]cnc3n2)CC1 | 
41 | 5.75 | Brc1ccc(Nc2nc(N3CCNCC3)nc3[nH]cnc23)cc1 | 
42 | < 5.00 | Brc1ccc(Nc2ncnc3c2ncn3Cc2ccccc2)cc1 | inhibition [2]: 6.9%
43 | 5.85 | O=[N+]([O-])c1ccc(Nc2nc(N3CCNCC3)nc3[nH]cnc23)cc1 | 
44 | 6.02 | O=[N+]([O-])c1cccc(Nc2nc(N3CCNCC3)nc3nc[nH]c23)c1 | 
45 | 5.91 | NC(=O)c1ccc(Nc2nc(N3CCN(CCO)CC3)nc3[nH]cnc23)cc1 | 
